Measured values published in ChEMBL document CHEMBL3407457, “Microwave-assisted synthesis of certain pyrrolylpyridines, some derived ring systems and their evaluation as anticancer and antioxidant agents” (Eur J Med Chem, 2015).

What was measured:
[1] = tested on: CCRF-CEM; test: Growth inhibition of human CCRF-CEM cells after 48 hrs by sulforhodamine B assay; format: functional
Summary of the method: (§1)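 NCI-60 five-dose screen: cells incubated 48 h with five concentrations (0.01-100 µM), read by sulforhodamine B protein assay. Log concentration-% growth inhibition curves gave GI50 (50% decrease in net growth), TGI (total growth inhibition) and LC50 (net 50% loss of initial cells). 5-FU positive control.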

[2] = tested on: HL-60(TB); test: Growth inhibition of human HL-60(TB) cells after 48 hrs by sulforhodamine B assay; format: functional; conditions: HL-60, 48 h
Summary of the method: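 NCI-60 five-dose screen, HL-60(TB) being one of the leukemia subpanel lines. Cells exposed to five concentrations (0.01-100 µM) for 48 h. GI50 (concentration giving 50% decrease in net cell growth) read from log concentration-% growth inhibition curves; TGI and LC50 also derived. 5-fluorouracil as positive control.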

[3] = Growth inhibition of human MOLT4 cells after 48 hrs by sulforhodamine B assay; format: functional; conditions: MOLT-4, 48 h; summary of the method: as §1
[4] = Growth inhibition of human RPMI8226 cells after 48 hrs by sulforhodamine B assay; format: functional; conditions: RPMI-8226, 48 h; summary of the method: as §1
[5] = tested on: SR; test: Growth inhibition of human SR cells after 48 hrs by sulforhodamine B assay; format: functional; summary of the method: as §1
[6] = Growth inhibition of human EKVX cells after 48 hrs by sulforhodamine B assay; format: functional; summary of the method: as §1
[7] = tested on: HOP-62; test: Growth inhibition of human HOP62 cells after 48 hrs by sulforhodamine B assay; format: functional; conditions: HOP-62, 48 h; summary of the method: as §1
[8] = Growth inhibition of human HOP92 cells after 48 hrs by sulforhodamine B assay; format: functional; conditions: HOP-92, 48 h; summary of the method: as §1
[9] = tested on: NCI-H226; test: Growth inhibition of human NCI-H226 cells after 48 hrs by sulforhodamine B assay; format: functional; conditions: NCI-H226, 48 h; summary of the method: as §1
[10] = tested on: NCI-H522; test: Growth inhibition of human NCI-H522 cells after 48 hrs by sulforhodamine B assay; format: functional; conditions: NCI-H522, 48 h; summary of the method: as §1
[11] = Growth inhibition of human HCT116 cells after 48 hrs by sulforhodamine B assay; format: functional; conditions: HCT-116, 48 h; summary of the method: as §1
[12] = tested on: SF-268; test: Growth inhibition of human SF268 cells after 48 hrs by sulforhodamine B assay; format: functional; conditions: SF-268, 48 h; summary of the method: as §1
[13] = Growth inhibition of human SF539 cells after 48 hrs by sulforhodamine B assay; format: functional; conditions: SF-539, 48 h; summary of the method: as §1
[14] = tested on: SNB-75; test: Growth inhibition of human SNB75 cells after 48 hrs by sulforhodamine B assay; format: functional; conditions: SNB-75, 48 h; summary of the method: as §1
[15] = Growth inhibition of human UACC62 cells after 48 hrs by sulforhodamine B assay; format: functional; conditions: UACC-62, 48 h; summary of the method: as §1
[16] = tested on: IGROV-1; test: Growth inhibition of human IGROV1 cells after 48 hrs by sulforhodamine B assay; format: functional; conditions: IGROV-1, 48 h; summary of the method: as §1
[17] = Growth inhibition of human OVCAR4 cells after 48 hrs by sulforhodamine B assay; format: functional; conditions: OVCAR-4, 48 h; summary of the method: as §1
[18] = tested on: A498; test: Growth inhibition of human A498 cells after 48 hrs by sulforhodamine B assay; format: functional; conditions: A498, 48 h; summary of the method: as §1
[19] = tested on: SN12C; test: Growth inhibition of human SN12C cells after 48 hrs by sulforhodamine B assay; format: functional; summary of the method: as §1
[20] = Growth inhibition of human UO31 cells after 48 hrs by sulforhodamine B assay; format: functional; conditions: UO-31, 48 h; summary of the method: as §1
[21] = tested on: DU-145; test: Growth inhibition of human DU145 cells after 48 hrs by sulforhodamine B assay; format: functional; conditions: DU-145, 48 h; summary of the method: as §1
[22] = tested on: MCF7; test: Growth inhibition of human MCF7 cells after 48 hrs by sulforhodamine B assay; format: functional; conditions: MCF7, 48 h; summary of the method: as §1
[23] = tested on: MDA-MB-231; test: Growth inhibition of human MDA-MB-231 cells after 48 hrs by sulforhodamine B assay; format: functional; conditions: MDA-MB-231, 48 h; summary of the method: as §1
[24] = Growth inhibition of human BT549 cells after 48 hrs by sulforhodamine B assay; format: functional; conditions: BT-549, 48 h; summary of the method: as §1
[25] = Antioxidant activity assessed as DPPH radical scavenging activity at 10^-4 M incubated for 30 mins by spectrophotometry; format: physicochemical; conditions: 0.5 h, 100 µM
Summary of the method: (§2)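 Compound at 10^-3 or 10^-4 M mixed with methanolic DPPH (0.1 mL of 1 mM stock; 3 mL total volume), shaken, kept in the dark 30 min at room temperature. Absorbance read at 517 nm. Scavenging (%) = (A_control − A_sample)/A_control × 100, where the control is DPPH in methanol alone. BHT served as reference antioxidant. Triplicate, mean ± SD of three independent experiments.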

[26] = Antioxidant activity assessed as DPPH radical scavenging activity at 10^-3 M incubated for 30 mins by spectrophotometry; format: physicochemical; conditions: 0.5 h, 1000 µM; summary of the method: as §2
[27] = read-out: LC50 (the source's name)

| SMILES | GI50 [1] | GI50 [2] | GI50 [3] | GI50 [4] | GI50 [5] | GI50 [6] | GI50 [7] | GI50 [8] | GI50 [9] | GI50 [10] | GI50 [11] | GI50 [12] | GI50 [13] | GI50 [14] | GI50 [17] | GI50 [19] | GI50 [21] | GI50 [22] | GI50 [23] | GI50 [24] | other results |
| --- | --- | --- | --- | --- | --- | --- | --- | --- | --- | --- | --- | --- | --- | --- | --- | --- | --- | --- | --- | --- | --- |
| Cn1cccc1-c1cc(-c2cccs2)nc(N)c1C#N | > 100 µM | > 100 µM | > 100 µM | > 100 µM | 5.37 µM | > 100 µM | > 100 µM | > 100 µM | > 100 µM | > 100 µM | > 100 µM | > 100 µM | > 100 µM | 45.7 µM | 85.1 µM | > 100 µM | > 100 µM | > 100 µM | > 100 µM | > 100 µM | TGI [5]: 67.6 µM; GI50 [15]: 87.1 µM; GI50 [16]: > 100 µM; GI50 [18]: > 100 µM; GI50 [20]: > 100 µM |
| CC1CCCc2c1[nH]c(=O)c(C#N)c2-c1cccn1C (stereo not drawn) | > 100 µM | > 100 µM | > 100 µM | > 100 µM | > 100 µM | > 100 µM | > 100 µM | > 100 µM | > 100 µM | > 100 µM | > 100 µM | > 100 µM | > 100 µM | 39.8 µM | 69.2 µM | > 100 µM | > 100 µM | > 100 µM | > 100 µM | > 100 µM | GI50 [15]: > 100 µM; GI50 [16]: > 100 µM; GI50 [18]: > 100 µM; GI50 [20]: > 100 µM |
| Cc1cc(C(C)(C)C)c(O)c(C(C)(C)C)c1 [BUTYLATED HYDROXYTOLUENE] | – | – | – | – | – | – | – | – | – | – | – | – | – | – | – | – | – | – | – | – | inhibition (INH) [25]: 20%; inhibition (INH) [26]: 36% |
| Cn1cccc1-c1cc(-c2ccccc2)nc(N)c1C#N | 0.08 µM | 0.76 µM | > 100 µM | 53.7 µM | 35.5 µM | 95.5 µM | 81.3 µM | 0.01 µM | > 100 µM | 61.6 µM | > 100 µM | 79.4 µM | 33.9 µM | 18.6 µM | 46.8 µM | > 100 µM | > 100 µM | > 100 µM | 67.6 µM | 60.2 µM | inhibition (INH) [25]: 12%; inhibition (INH) [26]: 27%; LC50 (concentration causing net 50% loss of initial cells) [1]: 3.55 µM; TGI [1]: 0.38 µM; TGI [8]: 0.05 µM; TGI [14]: 77.6 µM; GI50 [15]: 44.7 µM; GI50 [16]: > 100 µM; GI50 [18]: 91.2 µM; GI50 [20]: > 100 µM |
| Cn1cccc1-c1cc(-c2ccccc2)[nH]c(=O)c1C#N | > 100 µM | > 100 µM | 29.1 µM | > 100 µM | > 100 µM | 31.7 µM | > 100 µM | 0.11 µM | > 100 µM | > 100 µM | > 100 µM | > 100 µM | > 100 µM | 47.4 µM | > 100 µM | > 100 µM | > 100 µM | > 100 µM | 83.2 µM | 85.1 µM | TGI [3]: 57.4 µM; TGI [8]: 0.13 µM; GI50 [15]: 97.7 µM; GI50 [16]: > 100 µM; GI50 [18]: 27.5 µM; GI50 [20]: > 100 µM |
| CC1CCCc2c1nc(N)c(C#N)c2-c1cccn1C (stereo not drawn) | > 100 µM | 0.42 µM | > 100 µM | 79.4 µM | 3.39 µM | > 100 µM | > 100 µM | 47.9 µM | 64.6 µM | 66.1 µM | > 100 µM | > 100 µM | > 100 µM | 22.4 µM | 77.6 µM | 30.2 µM | > 100 µM | > 100 µM | 69.2 µM | 69.1 µM | inhibition (INH) [25]: 9%; inhibition (INH) [26]: 16%; TGI [5]: 20.4 µM; CC50 [5, 27]: 91.2 µM; TGI [14]: 85.1 µM; GI50 [15]: 33.1 µM; GI50 [16]: 70.8 µM; GI50 [18]: 91.2 µM; GI50 [20]: > 100 µM |
| Cn1cccc1-c1cc(-c2cccs2)[nH]c(=O)c1C#N | > 100 µM | > 100 µM | > 100 µM | > 100 µM | > 100 µM | 52.5 µM | 83.2 µM | 10 µM | 69.2 µM | 25.7 µM | > 100 µM | > 100 µM | > 100 µM | 38.1 µM | > 100 µM | > 100 µM | > 100 µM | > 100 µM | > 100 µM | > 100 µM | TGI [8]: 40.7 µM; GI50 [15]: 72.4 µM; GI50 [16]: 22.9 µM; GI50 [18]: 17.8 µM; GI50 [20]: 13.8 µM; TGI [20]: 27.5 µM; CC50 [20, 27]: 54.9 µM |
| COc1ccc(-c2cc(-c3cccn3C)c(C#N)c(=O)[nH]2)cc1OC | – | > 100 µM | 22.9 µM | > 100 µM | 0.48 µM | 30.9 µM | > 100 µM | 0.05 µM | > 100 µM | > 100 µM | 91.2 µM | > 100 µM | > 100 µM | – | > 100 µM | > 100 µM | > 100 µM | > 100 µM | > 100 µM | 34.7 µM | inhibition (INH) [25]: 17%; inhibition (INH) [26]: 31%; TGI [8]: 9.77 µM |
| COc1ccc(-c2cc(-c3cccn3C)c(C#N)c(N)n2)cc1OC | 0.01 µM | 19.5 µM | 46.8 µM | 38.9 µM | 56.2 µM | > 100 µM | > 100 µM | 5.13 µM | > 100 µM | 40.7 µM | 89.1 µM | 83.2 µM | 83.2 µM | 20.9 µM | 40.7 µM | 67.6 µM | 91.2 µM | 93.3 µM | 38 µM | 64.6 µM | inhibition (INH) [25]: 19%; inhibition (INH) [26]: 33%; LC50 (concentration causing net 50% loss of initial cells) [1]: 9.77 µM; TGI [1]: 3.98 µM; TGI [14]: 70.8 µM; GI50 [15]: 87.1 µM; GI50 [16]: 95.5 µM; GI50 [18]: 83.2 µM; GI50 [20]: 97.7 µM |
